Laboratory results as given in ChEMBL document CHEMBL1123111, “Potential inhibitors of S-adenosylmethionine-dependent methyltransferases. 8. Molecular dissections of carbocyclic 3-deazaadenosine as inhibitors of S-adenosylhomocysteine hydrolase” (1985).

Assays:
[1] = test system: L929; test: Compound was evaluated for cellular toxicity by [3H]thymidine incorporation into DNA of uninfected L-929 cells after 72 hr exposure; type: functional, Mus musculus; set-up: concentration or dose not given beside the values
Procedure, shortened: (§1)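 Uninfected mouse L-929 monolayers (2.5 × 10^6 cells/60-mm dish) exposed to 10 µM compound or no drug in serum-free KU-1 medium for 36 or 72 h. Then pulsed with [3H]thymidine. Cells trypsinized, precipitated in 10% TCA at 4 °C, and precipitates collected on glass-fibre filters. Filters solubilized and counted by liquid scintillation. Incorporation expressed as percent of untreated controls.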

[2] = molecular target: Adenosylhomocysteinase (Bos taurus) (UniProt Q3MHL4); test: Evaluated for the inhibition of bovine liver S-adenosyl-homocysteine hydrolase at concentration 2.0 mM
Chain of Adenosylhomocysteinase (Bos taurus) (Q3MHL4 whole entry, looked up): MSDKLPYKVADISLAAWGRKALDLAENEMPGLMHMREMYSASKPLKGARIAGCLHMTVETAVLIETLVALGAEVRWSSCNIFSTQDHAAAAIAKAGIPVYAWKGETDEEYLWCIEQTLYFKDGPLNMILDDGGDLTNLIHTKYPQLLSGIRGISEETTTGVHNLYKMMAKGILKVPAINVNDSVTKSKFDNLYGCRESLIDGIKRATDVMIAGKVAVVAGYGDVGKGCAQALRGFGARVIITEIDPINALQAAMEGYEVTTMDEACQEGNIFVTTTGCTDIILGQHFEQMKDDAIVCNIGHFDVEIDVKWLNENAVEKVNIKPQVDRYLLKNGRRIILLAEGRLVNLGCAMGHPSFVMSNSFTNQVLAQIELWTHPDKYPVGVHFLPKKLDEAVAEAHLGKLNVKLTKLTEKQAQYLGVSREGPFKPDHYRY

[3] = test system: L929; test: Ability to inhibit Vaccinia virus plaque formation after 72 hr in monolayer cultures of mouse L-929 cells; type: functional; set-up: concentration or dose not given beside the values
[4] = test system: L929; test: Compound was evaluated for cellular toxicity by [3H]thymidine incorporation into DNA of uninfected L-929 cells after 36h exposure; type: functional, Mus musculus; set-up: concentration or dose not given beside the values; procedure, shortened: as §1

| Compound | Control [1] | inhibition [2] | Inhibition [3] | Control [4] |
| --- | --- | --- | --- | --- |
| Nc1nccc2c1ncn2CCCCO | 110% | 12% | 51% | 102% |
| Nc1nccc2c1ncn2CC(O)CO (centres undefined) | 138% | 95% | 53% | 88% |
| Nc1nccc2c1ncn2[C@@H]1C[C@H](CO)[C@@H](O)[C@H]1O [3-DEAZAARISTEROMYCIN A] | 246% | – | 95% | 86% |
| Nc1nccc2c1ncn2C(CO)CCCO (centres undefined) | 140% | 50% | 27% | 91% |
| Nc1nccc2c1ncn2CCO | 113% | 27% | 33% | 95% |
